{"source": "ChEMBL document CHEMBL4411332", "about": "“Deciphering the Role of Intramolecular Networking in Cholic Acid-Peptide Conjugates on the Lipopolysaccharide Surface in Combating Gram-Negative Bacterial Infections” (J Med Chem, 2019)", "key": {"Escherichia coli [1]": {"system": "Escherichia coli", "assay": "Antibacterial activity against Escherichia coli by broth dilution assay", "format": "functional", "how_it_was_run": "(§1)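 MIC99 by broth-dilution assay; antibacterial and culture details are in the Supporting Information.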"}, "[2]": {"assay": "Binding affinity to DPH-doped model gram negative bacterial membrane (LPS/DPPE/DMPG lipids) assessed as increase in membrane fluidity by fluorescence anisotrophy", "how_it_was_run": "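Vesicles of LPS, DPPE and DMPG doped with DPH were incubated with compound, and the change in DPH fluorescence anisotropy was recorded. Mean ± SD of three replicates, unpaired two-tailed t-test.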"}, "[3]": {"assay": "Solubility in water", "format": "physicochemical", "conditions": "buffer"}, "Klebsiella pneumoniae": {"system": "Klebsiella pneumoniae", "assay": "Antibacterial activity against Klebsiella pneumoniae by broth dilution assay", "format": "functional", "how_it_was_run": "as §1"}, "Acinetobacter baumannii": {"system": "Acinetobacter baumannii", "assay": "Antibacterial activity against Acinetobacter baumannii by broth dilution assay", "format": "functional", "how_it_was_run": "as §1"}, "Erythrocyte": {"system": "Erythrocyte", "assay": "Hemolytic activity against human RBC incubated for 1 hr", "format": "ADME, cell-based"}, "A549": {"system": "A549", "assay": "Cytotoxicity against human A549 cells incubated for 48 hrs by MTT assay", "format": "cell-based", "conditions": "a549, 48 h"}, "Escherichia coli [4]": {"system": "Escherichia coli", "assay": "Antimicrobial activity against compound-pre-treated Escherichia coli by broth dilution assay based drug resistance development assay", "format": "functional, organism-based", "how_it_was_run": "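E. coli pre-treated with compound, then MIC₉₉ redetermined by broth-dilution assay in four replicates; reported as fold change in MIC₉₉ relative to starting value to assess resistance development.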"}}, "note": "The source made the active and inactive calls. No cut-off for these calls is given here."}
{"compound": "CSCC[C@H](N)C(=O)NCC(=O)O[C@@H]1CC[C@@]2(C)[C@@H](C1)C[C@@H](OC(=O)CNC(=O)[C@@H](N)CCSC)[C@@H]1[C@@H]2C[C@H](OC(=O)CNC(=O)[C@@H](N)CCSC)[C@]2(C)[C@@H]([C@H](C)CCC(=O)OCc3ccccc3)CC[C@@H]12", "values": [{"measurement": "MIC99", "setting": "Escherichia coli [1]", "result": "8 to 128", "unit": "µM"}]}
{"compound": "C[C@H](CCC(=O)OCc1ccccc1)[C@H]1CC[C@H]2[C@@H]3[C@H](OC(=O)CNC(=O)[C@@H](N)Cc4c[nH]c5ccccc45)C[C@@H]4C[C@H](OC(=O)CNC(=O)[C@@H](N)Cc5c[nH]c6ccccc56)CC[C@]4(C)[C@H]3C[C@H](OC(=O)CNC(=O)[C@@H](N)Cc3c[nH]c4ccccc34)[C@]12C.Cl.Cl.Cl", "values": [{"measurement": "MIC99", "setting": "Escherichia coli [1]", "result": "inactive"}, {"measurement": "Activity", "setting": "[2]", "result": "inactive"}, {"measurement": "solubility", "setting": "[3]", "result": "Insoluble"}]}
{"compound": "CC[C@H](C)[C@H](N)C(=O)NCC(=O)O[C@@H]1CC[C@@]2(C)[C@@H](C1)C[C@@H](OC(=O)CNC(=O)[C@@H](N)[C@@H](C)CC)[C@@H]1[C@@H]2C[C@H](OC(=O)CNC(=O)[C@@H](N)[C@@H](C)CC)[C@]2(C)[C@@H]([C@H](C)CCC(=O)OCc3ccccc3)CC[C@@H]12", "values": [{"measurement": "MIC99", "setting": "Escherichia coli [1]", "result": 8, "unit": "µM"}, {"measurement": "MIC99", "setting": "Klebsiella pneumoniae", "result": 16, "unit": "µM"}, {"measurement": "MIC99", "setting": "Acinetobacter baumannii", "result": 16, "unit": "µM"}, {"measurement": "Activity", "setting": "Erythrocyte", "result": "Toxic"}, {"measurement": "Activity", "setting": "A549", "result": "Toxic"}]}
{"compound": "NC[C@@H]1O[C@H](O[C@H]2[C@@H](O)[C@H](O[C@@H]3[C@@H](O)[C@H](N)C[C@H](N)[C@H]3O[C@H]3O[C@H](CN)[C@@H](O)[C@H](O)[C@H]3N)O[C@@H]2CO)[C@H](N)[C@@H](O)[C@@H]1O", "values": [{"measurement": "Activity", "setting": "Escherichia coli [4]", "result": "inactive"}]}
{"compound": "C[C@H](CCC(=O)OCc1ccccc1)[C@H]1CC[C@H]2[C@@H]3[C@H](OC(=O)CNC(=O)[C@@H](N)Cc4ccccc4)C[C@@H]4C[C@H](OC(=O)CNC(=O)[C@@H](N)Cc5ccccc5)CC[C@]4(C)[C@H]3C[C@H](OC(=O)CNC(=O)[C@@H](N)Cc3ccccc3)[C@]12C", "values": [{"measurement": "MIC99", "setting": "Escherichia coli [1]", "result": "inactive"}]}
